Source: ChEMBL document CHEMBL1151428, “Capability of 11 antipneumococcal antibiotics to select for resistance by multistep and single-step methodologies” (2007)
In brackets after ≈: the same amount, converted by molar mass.

Key:
Assay type in all cases: functional
Streptococcus pneumoniae [1] = assay: Antimicrobial activity against drug-resistant Streptococcus pneumoniae isolate 3243 by NCCLS M7-A7 method
Streptococcus pneumoniae [2] = assay: Antimicrobial activity against drug-resistant Streptococcus pneumoniae isolate 3676 after 50 passages with moxifloxacin measured after 10 antibiotic-free subculture by multi-step resistance selection technique
Streptococcus pneumoniae [3] = assay: Antimicrobial activity against drug-resistant Streptococcus pneumoniae isolate 1077 after 49 passages with clindamycin measured after 10 antibiotic-free subculture by multi-step resistance selection technique
Streptococcus pneumoniae [4] = assay: Antimicrobial activity against drug-resistant Streptococcus pneumoniae isolate 3243 after 33 passages with azithromycin measured after 10 antibiotic-free subculture by multi-step resistance selection technique
How it was run: (§1)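 Mutants selected by daily broth passage in subinhibitory drug in cation-adjusted Mueller-Hinton broth with 5% lysed horse blood. Stability was tested by 10 daily passages on blood agar without antibiotic, then macrodilution MIC.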

Streptococcus pneumoniae [5] = assay: Antimicrobial activity against drug-resistant Streptococcus pneumoniae isolate 1635 after 14 passages with clindamycin measured after 10 antibiotic-free subculture by multi-step resistance selection technique
Streptococcus pneumoniae [6] = assay: Antimicrobial activity against drug-resistant Streptococcus pneumoniae isolate 2527 by NCCLS M7-A7 method
Streptococcus pneumoniae [7] = assay: Antimicrobial activity against drug-resistant Streptococcus pneumoniae isolate 1635 after 14 passages with azithromycin measured after 10 antibiotic-free subculture by multi-step resistance selection technique; how it was run: as §1
Streptococcus pneumoniae [8] = assay: Antimicrobial activity against drug-resistant Streptococcus pneumoniae isolate 1077 after 29 passages with azithromycin measured after 10 antibiotic-free subculture by multi-step resistance selection technique; how it was run: as §1
Streptococcus pneumoniae [9] = assay: Antimicrobial activity against drug-resistant Streptococcus pneumoniae isolate 1635 after 49 passages with clarithromycin measured after 10 antibiotic-free subculture by multi-step resistance selection technique
Streptococcus pneumoniae [10] = assay: Antimicrobial activity against drug-resistant Streptococcus pneumoniae isolate 1635 by NCCLS M7-A7 method
Streptococcus pneumoniae [11] = assay: Antimicrobial activity against drug-resistant Streptococcus pneumoniae isolate 37 by NCCLS M7-A7 method
Streptococcus pneumoniae [12] = assay: Antimicrobial activity against drug-resistant Streptococcus pneumoniae isolate 3676 after 44 passages with clarithromycin measured after 10 antibiotic-free subculture by multi-step resistance selection technique
Streptococcus pneumoniae [13] = assay: Antimicrobial activity against drug-resistant Streptococcus pneumoniae isolate 3665 by NCCLS M7-A7 method
Streptococcus pneumoniae [14] = assay: Antimicrobial activity against drug-resistant Streptococcus pneumoniae isolate 1076 by NCCLS M7-A7 method
Streptococcus pneumoniae [15] = assay: Antimicrobial activity against drug-resistant Streptococcus pneumoniae isolate 37 after 14 passages with Telithromycin measured after 10 antibiotic-free subculture by multi-step resistance selection technique
Streptococcus pneumoniae [16] = assay: Antimicrobial activity against drug-resistant Streptococcus pneumoniae isolate 3243 after 20 passages with moxifloxacin measured after 10 antibiotic-free subculture by multi-step resistance selection technique; how it was run: as §1
Streptococcus pneumoniae [17] = assay: Antimicrobial activity against drug-resistant Streptococcus pneumoniae isolate 3009 after 21 passages with gemifloxacin measured after 10 antibiotic-free subculture by multi-step resistance selection technique; how it was run: as §1
Streptococcus pneumoniae [18] = assay: Antimicrobial activity against drug-resistant Streptococcus pneumoniae isolate 3009 after 50 passages by multi-step resistance selection technique
How it was run: (§2)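 Daily serial passage in subinhibitory drug levels in 1 ml cation-adjusted Mueller-Hinton broth with 5% lysed horse blood; fresh broth for tigecycline. Each day, 10 μl were taken from the tube one to two dilutions below the MIC whose turbidity matched the growth control, and used to set the next MIC. […] MIC by macrodilution.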

Streptococcus pneumoniae [19] = assay: Antimicrobial activity against drug-resistant Streptococcus pneumoniae isolate 2527 after 50 passages by multi-step resistance selection technique; how it was run: as §2
Streptococcus pneumoniae [20] = assay: Antimicrobial activity against drug-resistant Streptococcus pneumoniae isolate 3413 after 30 passages with Telithromycin measured after 10 antibiotic-free subculture by multi-step resistance selection technique; how it was run: as §1
Streptococcus pneumoniae [21] = assay: Antimicrobial activity against drug-resistant Streptococcus pneumoniae isolate 24 by NCCLS M7-A7 method
Streptococcus pneumoniae [22] = assay: Antimicrobial activity against drug-resistant Streptococcus pneumoniae isolate 3009 after 25 passages with clarithromycin measured after 10 antibiotic-free subculture by multi-step resistance selection technique
Streptococcus pneumoniae [23] = assay: Antimicrobial activity against drug-resistant Streptococcus pneumoniae isolate 3676 after 14 passages with Telithromycin measured after 10 antibiotic-free subculture by multi-step resistance selection technique
Streptococcus pneumoniae [24] = assay: Antimicrobial activity against drug-resistant Streptococcus pneumoniae isolate 3009 by NCCLS M7-A7 method
Streptococcus pneumoniae [25] = assay: Antimicrobial activity against drug-resistant Streptococcus pneumoniae isolate 3274 after 48 passages with Telithromycin measured after 10 antibiotic-free subculture by multi-step resistance selection technique; how it was run: as §1
Streptococcus pneumoniae [26] = assay: Antimicrobial activity against drug-resistant Streptococcus pneumoniae isolate 1076 after 14 passages with Telithromycin measured after 10 antibiotic-free subculture by multi-step resistance selection technique; how it was run: as §1
Streptococcus pneumoniae [27] = assay: Antimicrobial activity against drug-resistant Streptococcus pneumoniae isolate 3413 by NCCLS M7-A7 method
Streptococcus pneumoniae [28] = assay: Antimicrobial activity against drug-resistant Streptococcus pneumoniae isolate 1076 after 35 passages with moxifloxacin measured after 10 antibiotic-free subculture by multi-step resistance selection technique; how it was run: as §1
Streptococcus pneumoniae [29] = assay: Antimicrobial activity against drug-resistant Streptococcus pneumoniae isolate 3274 by NCCLS M7-A7 method
Streptococcus pneumoniae [30] = assay: Antimicrobial activity against drug-resistant Streptococcus pneumoniae isolate 3665 after 14 passages with Telithromycin measured after 10 antibiotic-free subculture by multi-step resistance selection technique
Streptococcus pneumoniae [31] = assay: Antimicrobial activity against drug-resistant Streptococcus pneumoniae isolate 24 after 14 passages with Telithromycin measured after 10 antibiotic-free subculture by multi-step resistance selection technique; how it was run: as §1
Streptococcus pneumoniae [32] = assay: Antimicrobial activity against drug-resistant Streptococcus pneumoniae isolate 1077 after 15 passages with Telithromycin measured after 10 antibiotic-free subculture by multi-step resistance selection technique; how it was run: as §1
Streptococcus pneumoniae [33] = assay: Antimicrobial activity against drug-resistant Streptococcus pneumoniae isolate 3009 after 19 passages with moxifloxacin measured after 10 antibiotic-free subculture by multi-step resistance selection technique; how it was run: as §1
Streptococcus pneumoniae [34] = assay: Antimicrobial activity against drug-resistant Streptococcus pneumoniae isolate 3413 after 50 passages by multi-step resistance selection technique
How it was run: (§3)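 Daily serial passage in subinhibitory drug levels in 1 ml cation-adjusted Mueller-Hinton broth with 5% lysed horse blood; fresh broth for tigecycline. Each day, 10 μl were taken from the tube one to two dilutions below the MIC whose turbidity matched the growth control, and used to set the next MIC. MIC by macrodilution.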

Streptococcus pneumoniae [35] = assay: Antimicrobial activity against drug-resistant Streptococcus pneumoniae isolate 3676 after 50 passages by multi-step resistance selection technique
How it was run: (§4)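 Daily serial passage in broth at subinhibitory drug levels: 1 ml cation-adjusted Mueller-Hinton broth with 5% lysed horse blood; fresh broth for tigecycline. Each day 10 μl inoculum taken from the tube one to two dilutions below MIC matching growth-control turbidity, used to set next MIC. Continued until ≥8-fold MIC rise, minimum 14, maximum 50 passages; MIC read by macrodilution.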

Streptococcus pneumoniae [36] = assay: Antimicrobial activity against drug-resistant Streptococcus pneumoniae isolate 24 after 50 passages by multi-step resistance selection technique; how it was run: as §3
Streptococcus pneumoniae [37] = assay: Antimicrobial activity against drug-resistant Streptococcus pneumoniae isolate 3243 after 50 passages by multi-step resistance selection technique; how it was run: as §2
Streptococcus pneumoniae [38] = assay: Antimicrobial activity against drug-resistant Streptococcus pneumoniae isolate 1077 after 50 passages by multi-step resistance selection technique; how it was run: as §3
Streptococcus pneumoniae [39] = assay: Antimicrobial activity against drug-resistant Streptococcus pneumoniae isolate 3665 after 50 passages by multi-step resistance selection technique; how it was run: as §4
Streptococcus pneumoniae [40] = assay: Antimicrobial activity against drug-resistant Streptococcus pneumoniae isolate 3274 after 50 passages by multi-step resistance selection technique; how it was run: as §3

Compound	MIC (Streptococcus pneumoniae [1]) [µg/mL]	MIC (Streptococcus pneumoniae [2]) [µg/mL]	MIC (Streptococcus pneumoniae [3]) [µg/mL]	MIC (Streptococcus pneumoniae [4]) [µg/mL]	MIC (Streptococcus pneumoniae [5]) [µg/mL]	MIC (Streptococcus pneumoniae [6]) [µg/mL]	MIC (Streptococcus pneumoniae [7]) [µg/mL]	MIC (Streptococcus pneumoniae [8]) [µg/mL]	MIC (Streptococcus pneumoniae [9]) [µg/mL]	MIC (Streptococcus pneumoniae [10]) [µg/mL]	MIC (Streptococcus pneumoniae [11]) [µg/mL]	MIC (Streptococcus pneumoniae [12]) [µg/mL]	MIC (Streptococcus pneumoniae [13]) [µg/mL]	MIC (Streptococcus pneumoniae [14]) [µg/mL]	MIC (Streptococcus pneumoniae [15]) [µg/mL]	MIC (Streptococcus pneumoniae [16]) [µg/mL]	MIC (Streptococcus pneumoniae [17]) [µg/mL]	MIC (Streptococcus pneumoniae [18]) [µg/mL]	MIC (Streptococcus pneumoniae [19]) [µg/mL]	MIC (Streptococcus pneumoniae [20]) [µg/mL]	other results
CC[C@H]1OC(=O)[C@H](C)C(=O)[C@H](C)[C@@H](O[C@@H]2O[C@H](C)C[C@H](N(C)C)[C@H]2O)[C@](C)(OC)C[C@@H](C)C(=O)[C@H](C)[C@H]2N(CCCCn3cnc(-c4cccnc4)c3)C(=O)O[C@]12C [TELITHROMYCIN]	0.004 (≈ 0.00493 µM)	0.06 (≈ 0.0739 µM)	0.06 (≈ 0.0739 µM)	0.06 (≈ 0.0739 µM)	0.008 (≈ 0.00985 µM)	0.004 (≈ 0.00493 µM)	0.004 (≈ 0.00493 µM)	0.125 (≈ 0.154 µM)	0.016 (≈ 0.0197 µM)	0.004 (≈ 0.00493 µM)	0.25 (≈ 0.308 µM)	0.03 (≈ 0.0369 µM)	0.125 (≈ 0.154 µM)	0.5 (≈ 0.616 µM)	8 (≈ 9.85 µM)	0.016 (≈ 0.0197 µM)	0.03 (≈ 0.0369 µM)	0.03 (≈ 0.0369 µM)	0.016 (≈ 0.0197 µM)	0.5 (≈ 0.616 µM)	MIC (Streptococcus pneumoniae [21]): 0.25 µg/mL (≈ 0.308 µM); MIC (Streptococcus pneumoniae [22]): 0.06 µg/mL (≈ 0.0739 µM); MIC (Streptococcus pneumoniae [23]): 0.06 µg/mL (≈ 0.0739 µM); MIC (Streptococcus pneumoniae [24]): 0.016 µg/mL (≈ 0.0197 µM); MIC (Streptococcus pneumoniae [25]): 0.5 µg/mL (≈ 0.616 µM); MIC (Streptococcus pneumoniae [26]): > 64 µg/mL; MIC (Streptococcus pneumoniae [27]): 0.03 µg/mL (≈ 0.0369 µM); MIC (Streptococcus pneumoniae [28]): 1 µg/mL (≈ 1.23 µM); MIC (Streptococcus pneumoniae [29]): 0.004 µg/mL (≈ 0.00493 µM); MIC (Streptococcus pneumoniae [30]): 0.25 µg/mL (≈ 0.308 µM); MIC (Streptococcus pneumoniae [31]): 16 µg/mL (≈ 19.7 µM); MIC (Streptococcus pneumoniae [32]): 0.25 µg/mL (≈ 0.308 µM); MIC (Streptococcus pneumoniae [33]): 0.008 µg/mL (≈ 0.00985 µM)
CN(C)c1cc(NC(=O)CNC(C)(C)C)c(O)c2c1C[C@H]1C[C@H]3[C@H](N(C)C)C(O)=C(C(N)=O)C(=O)[C@@]3(O)C(O)=C1C2=O [TIGECYCLINE]	0.03 (≈ 0.0512 µM)	0.03 (≈ 0.0512 µM)	0.03 (≈ 0.0512 µM)	0.06 (≈ 0.102 µM)	0.03 (≈ 0.0512 µM)	0.016 (≈ 0.0273 µM)	0.03 (≈ 0.0512 µM)	0.03 (≈ 0.0512 µM)	0.016 (≈ 0.0273 µM)	0.016 (≈ 0.0273 µM)	0.016 (≈ 0.0273 µM)	0.03 (≈ 0.0512 µM)	0.016 (≈ 0.0273 µM)	0.03 (≈ 0.0512 µM)	0.03 (≈ 0.0512 µM)	0.03 (≈ 0.0512 µM)	0.016 (≈ 0.0273 µM)	0.016 (≈ 0.0273 µM)	0.016 (≈ 0.0273 µM)	0.03 (≈ 0.0512 µM)	MIC (Streptococcus pneumoniae [34]): 0.03 µg/mL (≈ 0.0512 µM); MIC (Streptococcus pneumoniae [35]): 0.016 µg/mL (≈ 0.0273 µM); MIC (Streptococcus pneumoniae [36]): 0.03 µg/mL (≈ 0.0512 µM); MIC (Streptococcus pneumoniae [21]): 0.03 µg/mL (≈ 0.0512 µM); MIC (Streptococcus pneumoniae [22]): 0.03 µg/mL (≈ 0.0512 µM); MIC (Streptococcus pneumoniae [23]): 0.03 µg/mL (≈ 0.0512 µM); MIC (Streptococcus pneumoniae [37]): 0.03 µg/mL (≈ 0.0512 µM); MIC (Streptococcus pneumoniae [25]): 0.03 µg/mL (≈ 0.0512 µM); MIC (Streptococcus pneumoniae [26]): 0.03 µg/mL (≈ 0.0512 µM); MIC (Streptococcus pneumoniae [27]): 0.016 µg/mL (≈ 0.0273 µM); MIC (Streptococcus pneumoniae [28]): 0.06 µg/mL (≈ 0.102 µM); MIC (Streptococcus pneumoniae [29]): 0.03 µg/mL (≈ 0.0512 µM); MIC (Streptococcus pneumoniae [30]): 0.03 µg/mL (≈ 0.0512 µM); MIC (Streptococcus pneumoniae [31]): 0.03 µg/mL (≈ 0.0512 µM); MIC (Streptococcus pneumoniae [38]): 0.016 µg/mL (≈ 0.0273 µM); MIC (Streptococcus pneumoniae [32]): 0.03 µg/mL (≈ 0.0512 µM); MIC (Streptococcus pneumoniae [33]): 0.06 µg/mL (≈ 0.102 µM); MIC (Streptococcus pneumoniae [39]): 0.016 µg/mL (≈ 0.0273 µM); MIC (Streptococcus pneumoniae [40]): 0.03 µg/mL (≈ 0.0512 µM)
